What was measured:
Format in all cases: functional
Mus musculus [1] = assay: The effect on excitement was measured in mice following oral administration
Method in brief: (§1)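 Observed at 0.5, 2, 5 and 24 h for ataxia (abnormal gait/imprecise movement), pupil diameter (dissecting microscope, 20×, micrometer), excitement (spontaneous running/jumping) and electroshock protection (corneal electrodes at 2 and 5 h). ED50 by Thompson method.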

Mus musculus [2] = assay: The effect on electroshock protection in mice following oral administration; method in brief: as §1
Mus musculus [3] = assay: The effect on 24-hour mortality in mice following oral administration
Mus musculus [4] = assay: Effect on pupil dilation was measured in mice upon oral administration; method in brief: as §1
Mus musculus [5] = assay: Compound was tested for antidepressant activity by determining the reversal of tetrabenazine-induced ptosis upon oral administration; 0.9-3.3
Method in brief: (§2)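 Mice given test drug orally; 30 min later challenged with tetrabenazine (methanesulfonate) 32 mg/kg ip in 0.05 M KCl pH 2.0. Scored 1 h after test drug for exploratory activity and ptosis; ptosis antagonism = lid closure <50% in both eyes exactly 2 s after placing mouse facing observer. ED50 calculated by Thompson method.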

Mus musculus [6] = assay: The effect on ataxia in mice following oral administration; method in brief: as §1
Mus musculus [7] = assay: Antidepressant activity by determining the decreased exploratory activity in mice upon oral administration; method in brief: as §2
Mus musculus [8] = assay: Compound was tested for antidepressant activity by determining the decreased exploratory activity in mice upon oral administration; 7.9-16; method in brief: as §2
Mus musculus [9] = assay: Compound was tested for antidepressant activity by determining the reversal of tetrabenazine-induced ptosis upon oral administration; 2.7-5.1; method in brief: as §2
Mus musculus [10] = assay: Antidepressant activity by determining the reversal of tetrabenazine-induced ptosis upon oral administration; method in brief: as §2
Mus musculus [11] = assay: Compound was tested for antidepressant activity by determining the reversal of tetrabenazine-induced ptosis upon oral administration; 3.0-73; method in brief: as §2
Mus musculus [12] = assay: Compound was tested for antidepressant activity by determining the decreased exploratory activity in mice upon oral administration; 20-36; method in brief: as §2
Mus musculus [13] = assay: Compound was tested for antidepressant activity by determining the reversal of tetrabenazine-induced ptosis upon oral administration; 5.8-15.6; method in brief: as §2
Mus musculus [14] = assay: Compound was tested for antidepressant activity by determining the decreased exploratory activity in mice upon oral administration; method in brief: as §2
Mus musculus [15] = assay: Compound was tested for antidepressant activity by determining the decreased exploratory activity in mice upon oral administration; 39-238; method in brief: as §2
Mus musculus [16] = assay: Compound was tested for antidepressant activity by determining the reversal of tetrabenazine-induced ptosis upon oral administration; 26-122; method in brief: as §2
Mus musculus [17] = assay: Compound was tested for antidepressant activity by determining the reversal of tetrabenazine-induced ptosis upon oral administration; 37-170; method in brief: as §2
Mus musculus [18] = assay: Compound was tested for antidepressant activity by determining the decreased exploratory activity in mice upon oral administration; 22-53; method in brief: as §2
Mus musculus [19] = assay: Compound was tested for antidepressant activity by determining the reversal of tetrabenazine-induced ptosis upon oral administration; 10-57; method in brief: as §2
Mus musculus [20] = assay: Compound was tested for antidepressant activity by determining the reversal of tetrabenazine-induced ptosis upon oral administration; 6-21; method in brief: as §2
Mus musculus [21] = assay: Compound was tested for antidepressant activity by determining the decreased exploratory activity in mice upon oral administration; 16-31; method in brief: as §2
Mus musculus [22] = assay: Compound was tested for antidepressant activity by determining the decreased exploratory activity in mice upon oral administration; 9.2-17; method in brief: as §2
Mus musculus [23] = assay: Compound was tested for antidepressant activity by determining the reversal of tetrabenazine-induced ptosis upon oral administration; 2.2-6.2; method in brief: as §2

| Compound | ED50 (Mus musculus [1]) [mg/kg] | ED50 (Mus musculus [2]) [mg/kg] | ED50 (Mus musculus [3]) [mg/kg] | ED50 (Mus musculus [4]) [mg/kg] | ED50 (Mus musculus [6]) [mg/kg] | ED50 (Mus musculus [7]) [mg/kg] | ED50 (Mus musculus [10]) [mg/kg] | also measured |
| --- | --- | --- | --- | --- | --- | --- | --- | --- |
| CN(C)CCCN=C1c2ccccc2C2CC2c2ccccc21 (stereo unspecified) | > 324 | > 324 | 200 | 12 | 12 | > 81 | – | ED50 (Mus musculus [5]): 1.7 mg/kg |
| CN(C)CC/N=C1\c2ccccc2C2CC2c2ccc(Cl)cc21 (stereo unspecified) | 60 | 200 | 200 | 12 | 20 | – | – | ED50 (Mus musculus [8]): 11.2 mg/kg; ED50 (Mus musculus [9]): 3.7 mg/kg |
| CC(=O)N1Cc2ccccc2/C(=N\CCN(C)C)c2ccccc21 | > 324 | > 324 | > 324 | 200 | 100 | > 125 | > 125 | – |
| CN(C)CCCN=C(c1ccccc1)c1ccccc1 | > 324 | > 324 | 200 | > 324 | 60 | > 125 | > 125 | – |
| CN(C)CC/N=C1\c2ccccc2CSc2ccccc21 | > 324 | > 324 | 60 | 20 | 20 | – | – | ED50 (Mus musculus [11]): 47 mg/kg; ED50 (Mus musculus [12]): 27 mg/kg |
| CCN(CC)CCN=C1c2ccccc2CCc2ccccc21 | > 324 | 200 | 60 | 36 | 20 | 36 | > 125 | – |
| CN(C)CCCN=c1c2ccccc2ccc2ccccc12 | 36 | > 324 | – | 7 | 20 | – | – | ED50 (Mus musculus [13]): 9.5 mg/kg; ED50 (Mus musculus [14]): > 125 mg/kg |
| NCCCNC1c2ccccc2CCc2ccccc21 | > 324 | > 324 | 200 | 60 | 60 | – | > 125 | ED50 (Mus musculus [14]): > 125 mg/kg |
| CN(C)CCC/N=C1\c2ccccc2CN(C)c2ccccc21 | > 324 | > 324 | 20 | 100 | 200 | – | – | ED50 (Mus musculus [15]): 96 mg/kg; ED50 (Mus musculus [16]): 56 mg/kg |
| CN(C)CCN=C1c2ccccc2C(C)(C)c2ccccc21 | > 324 | > 324 | 200 | > 324 | 36 | > 125 | > 125 | – |
| c1ccc2c(c1)C(=NCCN1CCOCC1)c1ccccc1C1CC21 (stereo unspecified) | > 324 | > 324 | > 324 | > 324 | 200 | > 125 | – | ED50 (Mus musculus [17]): 79 mg/kg |
| c1ccc2c(c1)C(=NCCN1CCCC1)c1ccccc1C1CC21 (stereo unspecified) | > 324 | 200 | 300 | 7 | 60 | > 125 | > 125 | – |
| CN(C)CCCN=C1c2ccccc2CCc2ccccc21 | > 324 | > 324 | 36 | 20 | 60 | – | – | ED50 (Mus musculus [18]): 34 mg/kg; ED50 (Mus musculus [19]): 24 mg/kg |
| CN(C)CC/N=C1\c2ccccc2CN(C)c2ccccc21 | > 324 | 200 | 60 | 60 | 60 | – | – | ED50 (Mus musculus [20]): 11 mg/kg; ED50 (Mus musculus [21]): 22 mg/kg |
| CN(C)CCN=C1c2ccccc2C2C(c3ccccc31)C2(F)F (stereo unspecified) | > 324 | 200 | > 324 | 200 | 60 | – | – | ED50 (Mus musculus [22]): 12.5 mg/kg; ED50 (Mus musculus [23]): 3.7 mg/kg |
| CN(C)CCN=C1c2ccccc2C2C(c3ccccc31)C2(Cl)Cl (stereo unspecified) | > 324 | > 324 | > 324 | > 324 | 200 | > 125 | > 125 | – |

— ChEMBL document CHEMBL1121802, “Imine analogues of tricyclic antidepressants” (1981)
